Results as given in ChEMBL document CHEMBL1240362, “Intrapulmonary pharmacokinetics of S-013420, a novel bicyclolide antibacterial, in healthy Japanese subjects” (Antimicrob Agents Chemother, 2010).

Experiments:
[1] = Terminal-phase half-life in epithelial lining fluid of healthy human at 400 mg, po administered as single dose; conditions: read-out: beta t1/2 (converted)
[2] = Ratio of AUC (0 to 24 hrs) in […] healthy epithelial lining fluid to MIC90 for erythromycin-susceptible Staphylococcus aureus; format: functional
[3] = system: Homo sapiens; test: Toxicity in healthy human assessed as alveolar macrophage count in bronchoalveolar fluid at 400 mg, po administered as single dose after 6 hrs; conditions: in vivo
[4] = system: Homo sapiens; test: Toxicity in healthy human assessed as other cellular fractions in bronchoalveolar fluid at 400 mg, po administered as single dose after 2 hrs; conditions: in vivo
[5] = Plasma concentration in healthy human at […], po after 24 hrs; format: ADME, organism-based; parameters: route oral
Outline: (§1)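 Healthy nonsmoking Japanese men, 20-45 y, given one oral 400 mg suspension dose. Blood drawn at 0-72 h, spun at 1,600 × g for 10 min at 4°C, plasma kept at −20°C. Drug measured by validated LC/MS/MS, linear 0.005-5 μg/ml. Values are mean ± SD, n = 28. Cmax, Tmax and t1/2,z are model-independent; AUC0-24 by trapezoidal method.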

[6] = system: Homo sapiens; test: Toxicity in healthy human assessed as lymphocytes count in bronchoalveolar fluid at […], po administered as single dose after 6 hrs; format: organism-based, Lung; parameters: route oral; conditions: in vivo
Outline: (§2)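 Healthy Japanese male never-smokers, aged 20 to 45 years with normal BMI, got one open-label oral 400 mg suspension dose. Four subjects per time group had one fiber-optic bronchoscopic BAL at the assigned post-dose time. The first aliquot was discarded and the last three were pooled. BAL fluid was held on ice and spun at 400 × g for 5 min at 4°C. Pellet cells were counted by hemocytometer, with a differential count on a stained cytocentrifuge preparation.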

[7] = Cmax in alveolar macrophages of healthy human at 400 mg, po administered as single dose
[8] = system: Homo sapiens; test: Toxicity in healthy human assessed as alveolar macrophage count in bronchoalveolar fluid at 400 mg, po administered as single dose after 12 hrs; conditions: in vivo
[9] = Ratio of AUC (0 to 24 hrs) in plasma of healthy human to MIC90 for Haemophilus influenzae; format: functional
[10] = Tmax in alveolar macrophages of healthy human at 400 mg, po administered as single dose
[11] = system: Homo sapiens; test: Toxicity in healthy human assessed as other cellular fractions in bronchoalveolar fluid at […], po administered as single dose after 10 hrs; format: organism-based, Lung; parameters: route oral; conditions: in vivo
Outline: as §2

[12] = system: Homo sapiens; test: Toxicity in healthy human assessed as eosinophil count in bronchoalveolar fluid at 400 mg, po administered as single dose after 8 hrs; conditions: in vivo
[13] = system: Streptococcus pyogenes; test: Antimicrobial activity against Streptococcus pyogenes; format: functional
[14] = Drug level in alveolar macrophages of healthy human at […], po administered as single dose after 12 hrs; format: ADME, organism-based, Macrophage; parameters: route oral; conditions: read-out: Drug uptake
Outline: (§3)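 One oral 400 mg suspension dose; four volunteers lavaged at each time (2-24 h). Cell pellet from the pooled 2nd-4th aspirates was counted (hemocytometer, stained cytospin differential). Drug in cell suspension measured by HPLC, divided by AM volume assuming 2.42 μl/10^6 cells. Cmax and Tmax are model-independent, based on mean concentrations at each time.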

[15] = Ratio of drug level in alveolar macrophages to plasma in healthy human at 400 mg, po administered as single dose after 2 hrs
[16] = system: Homo sapiens; test: Toxicity in healthy human assessed as eosinophil count in bronchoalveolar fluid at 400 mg, po administered as single dose after 4 hrs; conditions: in vivo
[17] = system: Staphylococcus aureus; test: Antimicrobial activity against methicillin susceptible Staphylococcus aureus; format: functional
[18] = Ratio of drug level in alveolar macrophages to plasma in healthy human at 400 mg, po administered as single dose after 24 hrs
[19] = system: Homo sapiens; test: Toxicity in healthy human assessed as alveolar macrophage count in bronchoalveolar fluid at 400 mg, po administered as single dose after 8 hrs; conditions: in vivo
[20] = Ratio of drug level in epithelial lining fluid to plasma in healthy human at […] administered as single dose after 8 hrs; format: ADME, organism-based; parameters: route oral; conditions: po
Outline: (§4)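 For each subject, ELF or AM drug level after the single oral 400 mg dose is divided by the plasma level sampled at the BAL time (2-24 h). Ratios are summarized per four-subject group.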

[21] = system: Homo sapiens; test: Toxicity in healthy human assessed as other cellular fractions in bronchoalveolar fluid at 400 mg, po administered as single dose after 4 hrs; conditions: in vivo
[22] = system: Homo sapiens; test: Toxicity in healthy human assessed as eosinophil count in bronchoalveolar fluid at 400 mg, po administered as single dose after 6 hrs; conditions: in vivo
[23] = Plasma concentration in healthy human at […], po after 12 hrs; format: ADME, organism-based; parameters: route oral
Outline: as §1

[24] = Plasma concentration in healthy human at […], po after 6 hrs; format: ADME, organism-based; parameters: route oral
Outline: as §1

[25] = Ratio of alveolar macrophages AUC (0 to 24 hrs) to plasma AUC (0 to 24 hrs) in healthy human at 400 mg, po administered as single dose
[26] = system: Homo sapiens; test: Toxicity in healthy human assessed as neutrophil count in bronchoalveolar fluid at […], po administered as single dose after 2 hrs; format: organism-based, Lung; parameters: route oral; conditions: in vivo
Outline: as §2

[27] = Plasma concentration in healthy human at […], po after 10 hrs; format: ADME, organism-based; parameters: route oral
Outline: as §1

[28] = Drug level in alveolar macrophages of healthy human at […], po administered as single dose after 2 hrs; format: ADME, organism-based, Macrophage; parameters: route oral; conditions: read-out: Drug uptake
Outline: as §3

[29] = system: Homo sapiens; test: Toxicity in healthy human assessed as alveolar macrophage count in bronchoalveolar fluid at 400 mg, po administered as single dose after 24 hrs; conditions: in vivo
[30] = Ratio of drug level in alveolar macrophages to plasma in healthy human at 400 mg, po administered as single dose after 6 hrs
[31] = Ratio of drug level in epithelial lining fluid to plasma in healthy human at […], po administered as single dose after 6 hrs; format: ADME, organism-based; parameters: route oral
Outline: as §4

[32] = Drug level in epithelial lining fluid of healthy human at […], po administered as single dose after 4 hrs; format: ADME, organism-based; parameters: route oral; conditions: read-out: Drug uptake
Outline: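 Four healthy male volunteers per BAL time (2-24 h) after one oral 400 mg suspension dose. Single bronchoscopic lavage; first aliquot discarded, next three pooled. Supernatant separated at 400 × g, 5 min, 4°C, and drug assayed by LC/MS/MS. ELF level = CBAL × urea plasma/urea BAL, with urea corrected for blood contamination via RBC ratio. PK parameters are model-independent, based on the mean concentration at each time.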

[33] = Drug level in alveolar macrophages of healthy human at […], po administered as single dose after 6 hrs; format: ADME, organism-based, Macrophage; parameters: route oral; conditions: read-out: Drug uptake
Outline: as §3

[34] = system: Homo sapiens; test: Toxicity in healthy human assessed as other cellular fractions in bronchoalveolar fluid at […], po administered as single dose after 12 hrs; format: organism-based, Lung; parameters: route oral; conditions: in vivo
Outline: as §2

For `CC[C@H]1OC(=O)[C@H](C)C(=O)[C@H](C)[C@@H](O[C@@H]2O[C@H](C)C[C@H](N(C)C)[C@H]2O)[C@@]2(C)C[C@@H](C)/C(=N\C(C)=O)[C@H](C)[C@@H](OC/C(=N\OCc3ccc(-n4cccn4)nc3)CO2)[C@]1(C)O` [MODITHROMYCIN], the half-life [1] was 14.8 h, the RatioAUC/MIC [2] was 849.6 and the Activity [3] was 86.9%. For the same compound, the Activity [4] was 0%, the concentration at 24 h [5] was 315 ng/mL and the Activity [6] was 13%. The Cmax [7] was 176000 ng/mL, the Activity [8] was 85.9% and the RatioAUC/MIC [9] was 1.3. It also gave a Tmax [10] of 12 h, an Activity [11] of 0.5% and an Activity [12] of 0.3%. For the same compound, the MIC90 [13] was no more than 0.063 µg/mL, the concentration at 12 h [14] was 176000 ng/mL and the Kp at 2 h [15] was 93. The Activity [16] was 0.1%, the MIC90 [17] was no more than 0.063 µg/mL and the Kp at 24 h [18] was 232. For the same compound, the Activity [19] was 90.4%, the Kp at 8 h [20] was 25.9 and the Activity [21] was 0%. It also gave an Activity [22] of 0%, a concentration at 12 h [23] of 424 ng/mL and a concentration at 6 h [24] of 540 ng/mL. It also gave a Kp [25] of 245, an Activity [26] of 0% and a concentration at 10 h [27] of 429 ng/mL. The concentration at 2 h [28] was 61000 ng/mL, the Activity [29] was 89.3% and the Kp at 6 h [30] was 183. It also gave a Kp at 6 h [31] of 27, a concentration at 4 h [32] of 13700 ng/mL and a concentration at 6 h [33] of 100000 ng/mL. It also gave an Activity [34] of 0%.
